{"data": "Assay results gathered from unrelated publications", "target": "Bone morphogenetic protein receptor type-2 (BMPR2, Homo sapiens, UniProt Q13873)", "Residues used in one study (Q13873 27-1038)": "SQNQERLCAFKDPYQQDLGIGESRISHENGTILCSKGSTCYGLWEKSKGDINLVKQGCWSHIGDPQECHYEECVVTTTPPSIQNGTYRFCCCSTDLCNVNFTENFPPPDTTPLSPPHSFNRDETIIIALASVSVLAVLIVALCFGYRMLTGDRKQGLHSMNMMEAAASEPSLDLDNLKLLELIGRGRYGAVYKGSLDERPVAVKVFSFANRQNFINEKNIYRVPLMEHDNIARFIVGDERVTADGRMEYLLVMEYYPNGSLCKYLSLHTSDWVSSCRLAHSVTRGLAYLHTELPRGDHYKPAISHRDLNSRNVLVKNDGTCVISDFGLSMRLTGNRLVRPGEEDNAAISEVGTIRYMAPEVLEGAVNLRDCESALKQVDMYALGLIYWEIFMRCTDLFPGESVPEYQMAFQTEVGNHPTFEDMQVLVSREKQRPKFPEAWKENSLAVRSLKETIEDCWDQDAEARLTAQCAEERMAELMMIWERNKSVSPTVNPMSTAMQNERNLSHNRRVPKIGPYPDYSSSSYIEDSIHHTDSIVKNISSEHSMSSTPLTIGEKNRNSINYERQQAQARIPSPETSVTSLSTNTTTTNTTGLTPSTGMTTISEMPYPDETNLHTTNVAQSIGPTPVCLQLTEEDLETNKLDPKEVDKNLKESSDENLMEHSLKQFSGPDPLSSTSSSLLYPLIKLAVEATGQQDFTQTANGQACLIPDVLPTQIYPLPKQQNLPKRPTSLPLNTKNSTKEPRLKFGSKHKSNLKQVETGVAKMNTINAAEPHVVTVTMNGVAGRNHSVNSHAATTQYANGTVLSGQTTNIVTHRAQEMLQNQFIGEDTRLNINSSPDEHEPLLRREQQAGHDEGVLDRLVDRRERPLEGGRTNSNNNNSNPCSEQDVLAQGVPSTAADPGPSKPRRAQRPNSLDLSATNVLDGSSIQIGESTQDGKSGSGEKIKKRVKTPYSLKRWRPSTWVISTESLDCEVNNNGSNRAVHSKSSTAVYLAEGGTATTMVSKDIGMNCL", "note": "Each line is one published result; the experiments were not run side by side."}
{"Compound": "C[C@@H]1CN(c2cc(-c3nn(C)c4ccc(OC5(C)CC5)cc34)ncn2)C[C@H](C)O1", "effect on": "cell-free assay", "method": "competition with immobilised ligand", "concentration": "1 µM", "remaining binding [%]": 54}
{"Compound": "COc1cnc(Nc2cccc(S(N)(=O)=O)c2)nc1N1CCN(c2ccccc2)C(=O)C1", "effect on": "binding", "method": "competition with immobilised ligand", "concentration": "1 µM", "remaining binding [%]": 0}
{"Compound": "CCCCN(CCCC)C(=O)CN1C[C@@H](c2cc(OC)c3c(c2)OCO3)[C@H](C(=O)O)[C@H]1CC(C)(C)CCC", "effect on": "cell-free assay", "method": "competition with immobilised ligand", "concentration": "1 µM", "remaining binding [%]": 86.7}
{"Compound": "CN(c1nccc(-c2cnn3ncccc23)n1)C1CC1", "effect on": "binding", "concentration": "1 µM", "remaining binding [%]": 100}
{"Compound": "O=C(c1ccc(Nc2nccc(-c3cc4ccccc4s3)n2)cc1)N1CCC(N2CCCC2)CC1", "effect on": "binding", "method": "competition with immobilised ligand", "concentration": "1 µM", "remaining binding [%]": 67}
{"Compound": "c1cncc(-c2cccc(Nc3nccc(NC4CCCCC4)n3)c2)c1", "effect on": "binding", "method": "competition with immobilised ligand", "concentration": "10 µM", "remaining binding [%]": 40}
{"Compound": "C[C@H]1CCN(c2nccc(-c3cnn4ncccc34)n2)C1", "effect on": "binding", "concentration": "1 µM", "remaining binding [%]": 97}
{"Compound": "CCC(=N\\O)/C(C)=C/c1ccc(F)cc1", "effect on": "cell-free assay", "method": "competition with immobilised ligand", "concentration": "1 µM", "remaining binding [%]": 81}
{"Compound": "FC(F)(F)Oc1cccc(-c2cnc3ccc(-c4ccncc4)nn23)c1", "effect on": "cell-free assay", "method": "competition with immobilised ligand", "concentration": "5 µM", "remaining binding [%]": 56}
{"Compound": "CN(C)c1nccc(-c2cnn3ncccc23)n1", "effect on": "binding", "concentration": "1 µM", "remaining binding [%]": 99}
{"Compound": "CCOC(=O)c1cc2cc(-c3cc(C(=O)NCc4ccc(C(=O)O)cc4)nn3C)ccc2[nH]1", "effect on": "cell-free assay", "method": "competition with immobilised ligand", "concentration": "0.1 µM", "remaining binding [%]": 82}
{"Compound": "N[C@H]1CCN(c2nccc(-c3cnn4ncccc34)n2)C1", "effect on": "binding", "concentration": "1 µM", "remaining binding [%]": 100}
{"Compound": "O=C(O)c1cc(-c2ccc(C3CCNCC3)cc2)c2ccc(-c3ccc(C(F)(F)F)cc3)cc2c1", "effect on": "cell-free assay", "method": "competition with immobilised ligand", "concentration": "1 µM", "remaining binding [%]": 100}
{"Compound": "CC1CCCN1c1nccc(-c2cnn3ncccc23)n1 (stereo not drawn)", "effect on": "binding", "concentration": "1 µM", "remaining binding [%]": 97}
{"Compound": "COc1ncc2cc3ccccc3nc2c1C#N", "effect on": "cell-free assay", "method": "competition with immobilised ligand", "concentration": "5 µM", "remaining binding [%]": 100}
{"Compound": "CNC(=O)[C@@H]1CC[C@@H](n2c(-c3ccc4cnccc4c3)nc3ccc(C(=O)NCc4cccc(C(N)=O)c4)cc32)C1", "effect on": "binding", "method": "competition with immobilised ligand", "concentration": "1 µM", "remaining binding [%]": 0.25}
{"Compound": "O=C(Nc1c[nH]nc1C(=O)NC1CCNCC1)c1cc(F)cc(F)c1", "effect on": "binding", "method": "competition with immobilised ligand", "concentration": "1 µM", "remaining binding [%]": 100}
{"Compound": "CS(=O)(=O)c1cc(C2(NC(=O)c3cncc4c3cnn4-c3ccc(F)cc3)CC2)ccn1", "effect on": "cell-free assay", "method": "competition with immobilised ligand", "concentration": "1 µM", "remaining binding [%]": 99}
{"Compound": "O=C(NCCCN1CCOCC1)c1ccc(Nc2ncc(Cl)c(-c3ccc(Cl)s3)n2)cc1", "effect on": "binding", "method": "competition with immobilised ligand", "concentration": "1 µM", "remaining binding [%]": 55}
{"Compound": "C[C@@H]1CN(c2ccc3ncc(-c4ccc5[nH]nc(C6CC6)c5c4)n3n2)C[C@H](C)O1", "effect on": "binding", "method": "competition with immobilised ligand", "concentration": "50 nM", "remaining binding [%]": 89}
{"Compound": "CN(C)c1ncc(F)c(-c2cnn3ncccc23)n1", "effect on": "binding", "concentration": "1 µM", "remaining binding [%]": 74}
{"Compound": "CC(=O)N1CCC(c2ccc(C(=O)NC3=NCCN3)cc2C(F)(F)F)CC1", "effect on": "cell-free assay", "method": "competition with immobilised ligand", "concentration": "1 µM", "remaining binding [%]": 100}
{"Compound": "Cc1cnc(Nc2ccc(C(=O)N3CCC(N4CCCC4)CC3)cc2)nc1-c1cc2ccccc2s1", "effect on": "binding", "method": "competition with immobilised ligand", "concentration": "1 µM", "remaining binding [%]": 25}
{"Compound": "c1cnn2ncc(-c3ccnc(N4CCC45COC5)n3)c2c1", "effect on": "binding", "concentration": "1 µM", "remaining binding [%]": 68}
